This note sets out measurements from ChEMBL document CHEMBL1135575, “Synthesis and structure-activity relationships of 3-aryloxindoles: a new class of calcium-dependent, large conductance potassium (maxi-K) channel openers with neuroprotective properties” (J Med Chem, 2002).

A short description of data set [1]: (§1) Effect on Maxi-K-Mediated outward current in Xenopus laevis oocytes expressing cloned mSlo maxi-K channels at 20 uM. The data set is classed as functional, Oocyte. In a few lines:
(§2)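 Two-electrode voltage clamp on Xenopus oocytes expressing cloned mSlo. Steps of 500–750 ms ran from a holding potential of -60 to +140 mV in 20 mV increments, without and with compound at 20 μM in the chamber. Each experiment ended with 10 min of 50 nM iberiotoxin, and that residual current was subtracted. The IbTx-sensitive current is given as % of drug-free control, from at least five oocytes.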

The subject of data set [2] is Rattus norvegicus. Nature of the data set: Neocortical infarct volume after IV administration (2 hr post-MCAO) in 13 rats by method A at the dose 5.0 mg/kg. Type of data set: functional. In outline:
(§3)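 Left MCA was permanently occluded by a subtemporal approach in male SHR (240–350 g) under ketamine/xylazine, with temperature kept at 36–38 °C. A single tail-vein bolus was given 2 h after occlusion, in vehicle of 2% DMSO and 98% propylene glycol. At 24 h the brain was perfused with 3% TTC, incubated 30 min at 37 °C and fixed. Neocortical infarct volume (mm3) was measured by planimetry of 2 mm slices and reported as mean (SE) and % reduction versus vehicle.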

The species named for data set [3] is Rattus norvegicus. Put plainly: Electrically stimulated [3H]glutamate release in hippocampal slices. The data set is classed as functional, Hippocampus. In outline: (§4)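 Hippocampal wedges (350 μm) from male Sprague–Dawley rats were washed in Krebs buffer with adenosine deaminase. They were loaded with 5 μCi [3H]-glutamate for 30 min at 37 °C, then superfused and collected as 5 min fractions. Release was evoked by field stimulation (35 mA, 10 Hz, 2 ms pulses, 1 min) at fractions 3 (S1) and 13 (S2). Compound was present from 30 min before S2. Data are S2/S1 ratios, analysed by ANOVA with Newman–Keuls.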

Data set [4] deals with Rattus norvegicus. Nature of the data set: Neocortical infarct volume after IV administration (2 hr post-MCAO) in 9 rats by method A at the dose 0.1 mg/kg. The data set is classed as functional. In outline:
as §3

Data set [5] concerns Rattus norvegicus. Put plainly: Neocortical infarct volume after IV administration (2 hr post-MCAO) in 13 rats by method A at the dose 10.0 mg/kg. The data set is classed as functional. In a few lines:
as §3

In data set [6] the test system is Rattus norvegicus. Put plainly: Neocortical infarct volume after IV administration (2 hr post-MCAO) in 13 rats by method A at the dose 1.0 mg/kg. The data set is classed as functional. In a few lines:
as §3

A short description of data set [7]: as §1. Type of data set: functional, Mus musculus, Oocyte. In outline:
as §2

Data set [8] in a line: Effect on Maxi-K mediated outward current in Xenopus laevis oocytes expressing cloned mSlo maxi-K channels at 20 uM. Type of data set: functional, Mus musculus, Oocyte. In a few lines: as §2
For data set [9], the species on record is Rattus norvegicus. Nature of the data set: Electrically stimulated [3H]-glutamate release in hippocampal slices. Type of data set: functional, Hippocampus. In outline:
as §4

Data set [10] has as its system Rattus norvegicus. Put plainly: Brain level concentration after IV administration (4.6 mg/kg) in male rats at 2 hours. Type of data set: functional, organism-based. In outline:
(§5)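 Male Sprague–Dawley rats (ca. 225 g) got a tail-vein bolus of 2 mL/kg. Three animals per group were killed by CO2 at 0.25 and 2 h. Whole brain and blood were taken. Brain homogenates and plasma were extracted with CH3CN and assayed by HPLC with UV detection at 290 nm. Plasma is given in μg/mL and brain in μg/g wet weight, as mean ± SD.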

The test system of data set [11] is Rattus norvegicus. Nature of the data set: Neocortical infarct volume after IV administration (2 hr post-MCAO) in 9 rats by method A at the dose 0.03 mg/kg. The data set is classed as functional. In outline: as §3
The test system of data set [12] is Rattus norvegicus. Put plainly: Brain level concentration after IV administration (4.6 mg/kg) in male rats at 0.25 hours. The data set is classed as functional, organism-based. In a few lines:
as §5

The subject of data set [13] is Rattus norvegicus. Put plainly: Plasma level concentration after IV administration (4.6 mg/kg) in male rats at 2 hours. Type of data set: functional, organism-based. In a few lines: as §5
Data set [14] concerns Rattus norvegicus. Nature of the data set: Neocortical infarct volume after IV administration (2 hr post-MCAO) in 9 rats by method B at the dose 0.01 mg/kg.
Data set [15] concerns Rattus norvegicus. Put plainly: Plasma level concentration after IV administration (4.6 mg/kg) in male rats at 0.25 hours. Type of data set: functional, organism-based. In a few lines: as §5
Data set [16] concerns Rattus norvegicus. Nature of the data set: Neocortical infarct volume after intraperitoneal administration (2 hr post-MCAO) in 11 rats by method B at the dose level 20(mg/kg). Type of data set: functional. In outline:
(§6)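 Permanent left MCA occlusion in male SHR (240–350 g) under ketamine/xylazine, at 36–38 °C. Compound was given intraperitoneally 2 h after occlusion in 2% DMSO/98% propylene glycol. At 24 h, infarcts were stained with 3% TTC perfusion, slices were cut at 2 mm, and neocortical infarct volume was measured by planimetry. Results are given as mean (SE) and % reduction versus vehicle from the same study.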

In data set [17] the test system is Rattus norvegicus. Nature of the data set: Neocortical infarct volume after IV administration (2 hr post-MCAO) in 9 rats by method A at the dose 10.0 mg/kg; Toxic at 10.0% reduction level. The settings on record: in vivo.
Data set [18] concerns Rattus norvegicus. Nature of the data set: Neocortical infarct volume after intraperitoneal administration (2 hr post-MCAO) in 11 rats by method B at the dose level 10(mg/kg). The data set is classed as functional. In a few lines: as §6
Data set [19] relates to Rattus norvegicus. Nature of the data set: Neocortical infarct volume after intraperitoneal administration (2 hr post-MCAO) in 9 rats by method A at the dose 10 mg/kg.
For data set [20], the system named is Rattus norvegicus. Put plainly: Neocortical infarct volume after IV administration (2 hr post-MCAO) in 9 rats by method B at the dose 0.1 mg/kg. The data set is classed as functional.

Molecules are shown by their SMILES. Several values for one entry are separate records, joined by “and”; a condition that tells them apart may be missing. Equal values may be shown once.

Regarding `O=C1Nc2cc(C(F)(F)F)ccc2C1(O)c1ccccc1` (configuration not stated), the Increase in [1] came to 87%.
With `O=C1Nc2cc(C(F)(F)F)ccc2C1(O)c1ccc(C(F)(F)F)cc1O` (configuration not stated), the Increase in data set [1] was found to be 108%.
Turning to `O=C1Nc2cc(C(F)(F)F)ccc2C1(O)c1cc(Cl)ccc1O` (single isomer, unassigned; (-)), the Increase in [1] amounted to 141%.
On the same count and under the same terms, for `O=C1Nc2ccc(F)cc2C1(O)c1cc(Cl)ccc1O` (configuration not stated) the value was 106%; for `COc1ccc(Cl)cc1[C@]1(O)C(=O)Nc2cc(C(F)(F)F)ccc21` (stereo in doubt; (+)-7c), 117%; for `O=C1Nc2cc(C(F)(F)F)ccc2C1(O)c1cc(-c2ccccc2)ccc1O` (configuration not stated), 106%.
Consider `O=C1Nc2cc(C(F)(F)F)ccc2C1(O)c1cccc(Cl)c1` (configuration not stated), for which the Increase in data set [1] is reported as 97%.
Take `O=C1Nc2c(C(F)(F)F)cccc2C1(O)c1cc(Cl)ccc1O` (configuration not stated): the Increase in [1] is on record as 122%.
Still for that read-out and setting: for `O=C1Nc2cc(C(F)(F)F)ccc2[C@@]1(O)c1cc(Cl)ccc1O` the value was 123%.
On to `COc1ccc(Cl)cc1C1(O)C(=O)Nc2cc(C(F)(F)F)ccc21` (racemic), for which the Increase in data set [1] is 120%.
Regarding `O=C1Nc2cc(C(F)(F)F)ccc2C1(O)c1cc(Cl)c(Cl)cc1O` (configuration not stated), the Increase in [1] was 107%.
Take `COc1ccc(Cl)cc1[C@]1(O)C(=O)Nc2cc(C(F)(F)F)ccc21` (stereo in doubt; (-)-7c): the Increase in data set [1] is recorded as 116%.
Consider `O=C1Nc2cc(C(F)(F)F)ccc2C1(O)c1cc(C(F)(F)F)ccc1O` (configuration not stated), for which the Increase in [1] was 130%.
For the compound `O=C1Nc2cc(C(F)(F)F)ccc2C1(O)c1cccc(Cl)c1O` (configuration not stated), in [1], the Increase came out at 116%.
As to `O=C1Nc2cc(C(F)(F)F)ccc2C1(O)c1cc(Cl)ccc1O` (racemic) [listing 1 of 2 here], the Reduction in data set [2] is listed as 10%; in data set [4], 4%; in data set [5], 4%; in data set [6], 10%. For the same compound, in data set [1], the Increase came out at 131%. Moreover, the Control in data set [3] was 89% and 93%.
On to `Nc1cc(O)c(C2(O)C(=O)Nc3cc(C(F)(F)F)ccc32)cc1Cl` (configuration not stated), for which the Increase in data set [7] is reported as 94%.
Turning to `COc1ccc(Cl)cc1C1(O)C(=O)Nc2ccc(C(F)(F)F)cc21` (configuration not stated), in [8], the Increase stood at 109%.
For the compound `O=C1Nc2cc(C(F)(F)F)ccc2C1(O)c1c(O)ccc2ccccc12` (configuration not stated), the Increase in data set [1] is given as 116%.
In the case of `O=C1Nc2cccc(C(F)(F)F)c2C1(O)c1cc(Cl)ccc1O` (configuration not stated), the Increase in data set [1] is 127%.
As to `Nc1ccc(C2(O)C(=O)Nc3cc(C(F)(F)F)ccc32)c(O)c1` (configuration not stated), the Increase in [7] came out at 92%.
On to `O=C1Nc2cc(C(F)(F)F)cc(C(F)(F)F)c2C1(O)c1cc(Cl)ccc1O` (configuration not stated), for which the Increase in [1] turned out to be 127%.
Regarding `COc1ccc(Cl)cc1C1C(=O)Nc2cc(C(F)(F)F)ccc21` (configuration not stated), the Increase in data set [1] amounted to 110%.
`CN1CCN(c2ccc(O)c(C3(O)C(=O)Nc4cc(C(F)(F)F)ccc43)c2)CC1` (configuration not stated): the Increase in data set [1] is 91%.
In the case of `O=C1Nc2ccccc2C1c1cc(Cl)ccc1O` (configuration not stated), the Increase in [1] is 139%.
With `O=C1Nc2cc(C(F)(F)F)ccc2C1(O)c1cc(I)ccc1O` (configuration not stated), the Increase in data set [1] was 107%.
Still for that read-out and setting: for `Cc1ccc2c(c1)C(O)(c1cc(Cl)ccc1O)C(=O)N2` (configuration not stated) the value was 100%.
For the compound `O=C1Nc2cc(C(F)(F)F)ccc2C1(O)c1cc(Br)ccc1O` (configuration not stated), in data set [1], the Increase amounted to 89%.
`O=C1Nc2ccccc2C1(O)c1cc(Cl)ccc1O` (configuration not stated): the Increase in [1] is given as 95%.
For `O=c1[nH]c2cc(C(F)(F)F)ccc2n1-c1cc(Cl)ccc1O`, the Increase in data set [1] turned out to be 132%.
For `O=C1Nc2cc(C(F)(F)F)ccc2C1(O)c1cc(Cl)cc(I)c1O` (configuration not stated), the Increase in [1] is 124%.
As for `O=C1Nc2cc(Cl)cc(Cl)c2C1(O)c1cc(Cl)ccc1O` (configuration not stated), in [1], the Increase came to 117%.
For the compound `O=C1Nc2cc(C(F)(F)F)ccc2C1(O)c1ccc(Cl)cc1O` (configuration not stated), the Increase in data set [1] was determined as 93%.
Consider `COc1ccc(O)c(C2(O)C(=O)Nc3cc(C(F)(F)F)ccc32)c1` (configuration not stated), for which, in [1], the Increase was 81%.
As to `O=C1Nc2ccc(C(F)(F)F)cc2C1(O)c1cc(Cl)ccc1O` (configuration not stated), in [1], the Increase is reported as 108%.
Turning to `O=C1Nc2cc(C(F)(F)F)ccc2C1c1cc(Cl)ccc1O` (racemic), the Control in data set [9] was determined as 71%. For the same compound, the Concentration was 0.23 µg/g in data set [10], 2.4 µg/g in [12], 0.28 µg/mL in data set [13] and 3.3 µg/mL in [15]. Moreover, the Reduction is 18% in data set [11]; 9% and 0% and 6% in data set [4] (0.1 mg/kg); 9% in [16]; 24% in data set [18]; 26% in data set [19]; 4% and 12% in data set [20]. The Increase in data set [14] was -7%; in [7] it was 164%. Also, the Toxic entry in data set [17] is on record as “Toxic”.
In the case of `O=C1Nc2ccc([N+](=O)[O-])cc2C1(O)c1cc(Cl)ccc1O` (configuration not stated), the Increase in [1] amounted to 78%.
Take `Cc1ccc(O)c(C2(O)C(=O)Nc3cc(C(F)(F)F)ccc32)c1` (configuration not stated): in [1], the Increase was 106%.
For the compound `O=C1Nc2cc(C(F)(F)F)ccc2C1(O)c1cc(F)ccc1O` (configuration not stated), the Increase in data set [1] came to 97%.
As for `O=C1Nc2cc(C(F)(F)F)ccc2C1(O)c1cc(Cl)ccc1O` (racemic) [listing 2 of 2 here], the Concentration in data set [10] turned out to be 0.87 µg/g; in [12], 1.34 µg/g; in data set [13] it was 0.231 µg/mL; in data set [15], 1.2 µg/mL.
With `O=C1Nc2cc(C(F)(F)F)ccc2C1(O)c1ccccc1O` (configuration not stated), the Increase in data set [1] turned out to be 90%.
For `O=C1Nc2cc(C(F)(F)F)ccc2C1(O)c1cc(Cl)cc(Cl)c1O` (configuration not stated), the Increase in data set [1] was found to be 108%.
